Laboratory results published in ChEMBL document CHEMBL1153389, “Identification of novel antibacterial peptides by chemoinformatics and machine learning” (2009).

Legend:
Format in all cases: functional
Pseudomonas aeruginosa [1] = test: Antimicrobial activity against Pseudomonas aeruginosa H1030 after overnight incubation by broth microdilution method
In short: (§1)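 Modified broth microdilution in polypropylene 96-well plates with Mueller-Hinton (MH) medium. Bulk-synthesized peptides were serially diluted at 10-fold final strength in 0.01% acetic acid with 0.2% BSA, then added 1:10 to MH. Inoculum came from an overnight culture at a final (2-7) × 10^5 CFU/mL. Plates were incubated overnight at 37 °C. MIC was the lowest concentration with no visible growth.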

Staphylococcus aureus [2] = test: Antimicrobial activity against Staphylococcus aureus ATCC 25923 after overnight incubation by broth microdilution method; in short: as §1
Pseudomonas aeruginosa [3] = test: Antimicrobial activity against multidrug-resistant Pseudomonas aeruginosa Brazil 9 isolate after overnight incubation by broth microdilution method; in short: as §1
Enterobacter cloacae = test: Antimicrobial activity against class C chromosomal beta lactamase expressing Enterobacter cloacae 218R after overnight incubation by broth microdilution method
In short: (§2)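 Modified broth microdilution. Peptides are serially diluted in 0.01% acetic acid with 0.2% BSA at 10-fold the final concentration, then added to MH medium in polypropylene plates. Bacteria from an overnight culture are added to a final (2-7) × 10^5 CFU/mL. Plates are incubated overnight at 37 °C. MIC is the lowest concentration with no visible growth.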

Enterococcus faecium [4] = test: Antimicrobial activity against vancomycin-resistant Enterococcus faecium t62764(VanB) isolate after overnight incubation by broth microdilution method; in short: as §1
Enterococcus faecalis [5] = test: Antimicrobial activity against vancomycin-resistant Enterococcus faecalis w6190(VanA) isolate after overnight incubation by broth microdilution method; in short: as §1
Klebsiella pneumoniae [6] = test: Antimicrobial activity against extended-spectrum beta-lactamase-resistant Klebsiella pneumoniae 61962 after overnight incubation by broth microdilution method; in short: as §1
[7] = test system: Stenotrophomonas maltophilia; test: Antimicrobial activity against Pseudomonas maltophilia ATCC 13637 after overnight incubation by broth microdilution method; in short: as §2
Escherichia coli [8] = test: Antimicrobial activity against extended-spectrum beta-lactamase producing Escherichia coli 63103 after overnight incubation by broth microdilution method; in short: as §2
Enterococcus faecalis [9] = test: Antimicrobial activity against vancomycin-resistant Enterococcus faecalis f43559 (VanB) isolate after overnight incubation by broth microdilution method; in short: as §1
Pseudomonas aeruginosa [10] = test: Antimicrobial activity against Pseudomonas aeruginosa LES400 after overnight incubation by broth microdilution method; in short: as §1
Staphylococcus aureus [11] = test: Antimicrobial activity against methicillin-resistant Staphylococcus aureus C623 after overnight incubation by broth microdilution method; in short: as §1
Pseudomonas aeruginosa [12] = test: Antimicrobial activity against Pseudomonas aeruginosa H103 after overnight incubation by broth microdilution method; in short: as §2
Pseudomonas aeruginosa [13] = test: Antimicrobial activity against Pseudomonas aeruginosa H1027 after overnight incubation by broth microdilution method; in short: as §2
Pseudomonas aeruginosa [14] = test: Antimicrobial activity against multidrug-resistant Pseudomonas aeruginosa Brazil 213 isolate after overnight incubation by broth microdilution method; in short: as §1
Escherichia coli [15] = test: Antimicrobial activity against extended-spectrum beta-lactamase producing Escherichia coli 64771 after overnight incubation by broth microdilution method; in short: as §2
Pseudomonas aeruginosa [16] = test: Antimicrobial activity against Pseudomonas aeruginosa H1001 expressing luciferase gene assessed as ratio antimicrobial IC50 for drug to Bac2A peptide by luminescence assay
In short: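 Peptides are made by SPOT synthesis on cellulose, cleaved, and the spots placed in plate wells. Overnight P. aeruginosa H1001 (fliC::luxCDABE) is diluted 1:500 in 100 mM Tris-HCl pH 7.3 with 20 mM glucose and added to the wells. After 30 min, serial dilutions (8 rows) are made. Luminescence is read at 4 h. IC50 is taken from a sigmoid fit and expressed relative to Bac2A run in the same series.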

Klebsiella pneumoniae [17] = test: Antimicrobial activity against extended-spectrum beta-lactamase-resistant Klebsiella pneumoniae 63575 after overnight incubation by broth microdilution method; in short: as §1
Pseudomonas aeruginosa [18] = test: Antimicrobial activity against multidrug-resistant Pseudomonas aeruginosa Brazil 198 isolate after overnight incubation by broth microdilution method; in short: as §1
Enterococcus faecium [19] = test: Antimicrobial activity against vancomycin-resistant Enterococcus faecium mic80(VanA) isolate after overnight incubation by broth microdilution method; in short: as §1
Enterococcus faecalis [20] = test: Antimicrobial activity against Enterococcus faecalis ATCC 29212 after overnight incubation by broth microdilution method; in short: as §2

Substance | MIC (Pseudomonas aeruginosa [1]) [µM] | MIC (Staphylococcus aureus [2]) [µM] | MIC (Pseudomonas aeruginosa [3]) [µM] | MIC (Enterobacter cloacae) [µM] | MIC (Enterococcus faecium [4]) [µM] | MIC (Enterococcus faecalis [5]) [µM] | MIC (Klebsiella pneumoniae [6]) [µM] | MIC [7] [µM] | MIC (Escherichia coli [8]) [µM] | MIC (Enterococcus faecalis [9]) [µM] | MIC (Pseudomonas aeruginosa [10]) [µM] | MIC (Staphylococcus aureus [11]) [µM] | MIC (Pseudomonas aeruginosa [12]) [µM] | MIC (Pseudomonas aeruginosa [13]) [µM] | MIC (Pseudomonas aeruginosa [14]) [µM] | MIC (Escherichia coli [15]) [µM] | Ratio IC50 (Pseudomonas aeruginosa [16]) | MIC (Klebsiella pneumoniae [17]) [µM] | MIC (Pseudomonas aeruginosa [18]) [µM] | MIC (Enterococcus faecium [19]) [µM] | other results
H-WRWWKIWKR-OH | 47 | 3 | 24 | 12 | 1.5 | 94 | 94 | 0.8 | 5.9 | 94 | 12 | 3 | 5.9 | 1.5 | 47 | 5.9 | 0.14 | 24 | 24 | 5.9 | MIC (Enterococcus faecalis [20]): 24 µM
H-RRFKFIRWW-OH | 49 | 6.1 | 24 | 12 | 6.1 | 98 | 98 | 0.8 | 12 | 49 | 12 | 6.1 | 6.1 | 3.1 | 49 | 12 | 0.24 | 49 | 49 | 6.1 | MIC (Enterococcus faecalis [20]): 12 µM
H-KWKIFRRWW-OH | 48 | 3.1 | 24 | 6 | 6.1 | 97 | 194 | 1.5 | 24 | 97 | 12 | 3.1 | 12 | 3.1 | 48 | 12 | 0.16 | 97 | 24 | 24 | MIC (Enterococcus faecalis [20]): 24 µM
